Molecules are shown by their SMILES.

In data set [1] the target is Fibroblast growth factor receptor 1 (Homo sapiens, UniProt P11362). The data set can be described thus: Inhibition of FGFR1 (unknown origin) after 60 mins by ELISA. In general terms: An ELISA detects its analyte on a solid surface through an enzyme-linked reagent.
The nature of data set [2]: AUC (0 to infinity) in ICR(CD-1) mouse at 10 mg/kg, po administered via gavage by triple quadrupole mass spectrometric analysis. Particulars: in vivo. Further details: dose 10 mg/kg, route oral, time infinity. The format is ADME, organism-based. In a few lines: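 Oral gavage at 1 mg/mL in 1% Tween80/water to male ICR mice (18-22 g, n=3). Plasma sampled at 0.25, 0.5, 1, 2, 4, 8 and 24 h, protein precipitated with methanol:acetonitrile (1:1) containing internal standard, and quantified by UPLC-triple quadrupole MS. AUC and MRT were taken from per-animal time-concentration curves. Cmax is the maximum plasma level and Tmax the time to reach it.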

In data set [3] the target is Macrophage colony-stimulating factor 1 receptor (Homo sapiens) (UniProt P07333). Briefly: Inhibition of CSF-1R (unknown origin) at 1000 nM relative to control.
Data set [4] has as its target Epidermal growth factor receptor (Homo sapiens) (UniProt P00533). Briefly: Inhibition of EGFR (unknown origin) at 1000 nM relative to control. In a few lines: (§1)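 Purified recombinant kinase domains run in ELISA on precoated poly(Glu,Tyr) 4:1 (20 µg/mL) with 10 µM ATP in 50 mM HEPES pH 7.4, 50 mM MgCl2, 0.5 mM MnCl2, 0.2 mM Na3VO4, 1 mM DTT; 1% DMSO control; 60 min at 37 °C. Phosphotyrosine read by PY99 antibody, HRP anti-mouse IgG, OPD/H2O2 at 490 nm; inhibition = [1−A490/A490control]×100%; two separate experiments.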

The target of data set [5] is Fibroblast growth factor receptor 3 (Homo sapiens) (UniProt P22607). Briefly: Inhibition of FGFR3 (unknown origin) at 1000 nM relative to control. The essentials: as §1
Chain of Fibroblast growth factor receptor 3 (Homo sapiens) (P22607 23-806 limits assumed): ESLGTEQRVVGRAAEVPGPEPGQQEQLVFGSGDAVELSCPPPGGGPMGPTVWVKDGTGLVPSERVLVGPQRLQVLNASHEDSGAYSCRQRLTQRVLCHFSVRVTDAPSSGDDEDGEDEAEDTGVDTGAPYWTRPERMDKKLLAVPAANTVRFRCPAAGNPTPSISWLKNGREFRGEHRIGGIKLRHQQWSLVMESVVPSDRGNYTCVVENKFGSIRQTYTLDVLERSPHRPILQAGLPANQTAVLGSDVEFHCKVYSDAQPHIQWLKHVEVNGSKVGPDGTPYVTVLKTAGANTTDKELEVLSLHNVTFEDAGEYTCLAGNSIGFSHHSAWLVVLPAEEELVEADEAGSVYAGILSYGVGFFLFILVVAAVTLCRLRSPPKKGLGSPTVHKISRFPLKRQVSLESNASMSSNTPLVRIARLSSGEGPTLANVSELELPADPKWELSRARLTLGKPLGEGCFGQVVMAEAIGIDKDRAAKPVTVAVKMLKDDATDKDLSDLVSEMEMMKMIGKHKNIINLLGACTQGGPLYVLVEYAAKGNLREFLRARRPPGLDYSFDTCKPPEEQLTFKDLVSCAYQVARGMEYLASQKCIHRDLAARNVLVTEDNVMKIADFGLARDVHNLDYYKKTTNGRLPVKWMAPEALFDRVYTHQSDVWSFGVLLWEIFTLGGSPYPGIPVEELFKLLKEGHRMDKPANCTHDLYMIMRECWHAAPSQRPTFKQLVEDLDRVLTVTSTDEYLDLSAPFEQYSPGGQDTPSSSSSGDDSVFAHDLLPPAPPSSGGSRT
Data set [6] deals with Fibroblast growth factor receptor 4 (Homo sapiens) (UniProt P22455). The data set can be described thus: Inhibition of FGFR4 (unknown origin) at 1000 nM relative to control. The essentials:
as §1

In data set [7] the target is Receptor-type tyrosine-protein kinase FLT3 (Homo sapiens) (UniProt P36888). The data set can be described thus: Inhibition of FLT-3 (unknown origin) at 1000 nM relative to control. The essentials:
as §1

The target in data set [8] is Angiopoietin-1 receptor (Homo sapiens) (UniProt Q02763). Briefly: Inhibition of Tie-2 (unknown origin) at 1000 nM relative to control. In a few lines:
(§2)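 ELISA with purified recombinant kinase on plates precoated with poly(Glu,Tyr) 4:1 at 20 µg/mL. ATP 10 µM in HEPES pH 7.4 buffer with MgCl2, MnCl2, Na3VO4 and DTT. Run 60 min at 37 °C. Detected with anti-phosphotyrosine PY99, HRP secondary antibody and o-phenylenediamine, read at 490 nm. Inhibition % = [1 − A490/A490 control]×100. 1% DMSO as negative control.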

The target in data set [9] is Vascular endothelial growth factor receptor 1 (Homo sapiens) (UniProt P17948). Briefly: Inhibition of VEGFR1 (unknown origin) at 1000 nM relative to control. In a few lines: as §2
Chain of Vascular endothelial growth factor receptor 1 (Homo sapiens) (P17948 whole entry): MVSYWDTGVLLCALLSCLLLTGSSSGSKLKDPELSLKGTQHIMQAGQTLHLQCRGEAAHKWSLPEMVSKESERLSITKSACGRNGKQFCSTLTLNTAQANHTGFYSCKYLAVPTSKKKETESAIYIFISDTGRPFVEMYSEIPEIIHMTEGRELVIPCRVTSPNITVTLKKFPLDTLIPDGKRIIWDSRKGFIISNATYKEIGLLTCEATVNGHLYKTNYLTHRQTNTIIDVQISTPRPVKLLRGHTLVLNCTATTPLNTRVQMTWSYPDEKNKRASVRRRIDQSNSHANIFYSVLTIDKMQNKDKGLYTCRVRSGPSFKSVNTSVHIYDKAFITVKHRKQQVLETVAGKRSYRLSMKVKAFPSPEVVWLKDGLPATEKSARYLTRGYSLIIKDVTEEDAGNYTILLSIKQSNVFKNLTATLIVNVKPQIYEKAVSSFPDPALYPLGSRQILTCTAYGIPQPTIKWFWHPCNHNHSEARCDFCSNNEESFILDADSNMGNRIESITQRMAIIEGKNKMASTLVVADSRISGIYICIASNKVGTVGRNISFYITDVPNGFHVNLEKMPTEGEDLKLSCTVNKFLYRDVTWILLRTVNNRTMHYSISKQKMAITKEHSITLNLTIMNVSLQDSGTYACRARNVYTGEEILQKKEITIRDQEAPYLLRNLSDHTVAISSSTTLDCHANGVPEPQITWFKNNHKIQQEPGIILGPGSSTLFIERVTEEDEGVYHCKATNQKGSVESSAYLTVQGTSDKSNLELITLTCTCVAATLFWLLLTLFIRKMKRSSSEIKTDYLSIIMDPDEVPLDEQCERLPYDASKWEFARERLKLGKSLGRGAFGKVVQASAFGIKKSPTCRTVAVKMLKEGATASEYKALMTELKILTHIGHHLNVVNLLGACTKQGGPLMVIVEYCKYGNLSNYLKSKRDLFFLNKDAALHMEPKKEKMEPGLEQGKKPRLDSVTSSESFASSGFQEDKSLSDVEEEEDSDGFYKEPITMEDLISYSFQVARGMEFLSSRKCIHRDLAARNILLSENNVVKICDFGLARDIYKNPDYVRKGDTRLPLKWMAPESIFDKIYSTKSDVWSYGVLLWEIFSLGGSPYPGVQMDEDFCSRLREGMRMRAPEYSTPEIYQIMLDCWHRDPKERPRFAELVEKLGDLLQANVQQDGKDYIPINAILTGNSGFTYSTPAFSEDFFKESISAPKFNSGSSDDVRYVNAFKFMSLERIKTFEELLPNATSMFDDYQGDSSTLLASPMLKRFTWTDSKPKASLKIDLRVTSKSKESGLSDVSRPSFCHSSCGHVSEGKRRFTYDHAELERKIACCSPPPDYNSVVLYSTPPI
Data set [10] deals with Tyrosine-protein kinase ABL1 (Homo sapiens) (UniProt P00519). The data set can be described thus: Inhibition of ABL (unknown origin) at 100 nM relative to control.
In data set [11] the target is ALK tyrosine kinase receptor (Homo sapiens) (UniProt Q9UM73). The data set can be described thus: Inhibition of ALK (unknown origin) at 100 nM relative to control.
The target of data set [12] is Tyrosine-protein kinase receptor UFO (Homo sapiens) (UniProt P30530). The data set can be described thus: Inhibition of AXL (unknown origin) at 100 nM relative to control.
Data set [13] addresses Hepatocyte growth factor receptor (Homo sapiens) (UniProt P08581). The data set can be described thus: Inhibition of c-Met (unknown origin) at 100 nM relative to control. The essentials: as §2
Data set [14] deals with Ephrin type-A receptor 2 (Homo sapiens) (UniProt P29317). Briefly: Inhibition of EPH-A2 (unknown origin) at 100 nM relative to control. The essentials: as §1
Chain of Ephrin type-A receptor 2 (Homo sapiens) (P29317 whole entry): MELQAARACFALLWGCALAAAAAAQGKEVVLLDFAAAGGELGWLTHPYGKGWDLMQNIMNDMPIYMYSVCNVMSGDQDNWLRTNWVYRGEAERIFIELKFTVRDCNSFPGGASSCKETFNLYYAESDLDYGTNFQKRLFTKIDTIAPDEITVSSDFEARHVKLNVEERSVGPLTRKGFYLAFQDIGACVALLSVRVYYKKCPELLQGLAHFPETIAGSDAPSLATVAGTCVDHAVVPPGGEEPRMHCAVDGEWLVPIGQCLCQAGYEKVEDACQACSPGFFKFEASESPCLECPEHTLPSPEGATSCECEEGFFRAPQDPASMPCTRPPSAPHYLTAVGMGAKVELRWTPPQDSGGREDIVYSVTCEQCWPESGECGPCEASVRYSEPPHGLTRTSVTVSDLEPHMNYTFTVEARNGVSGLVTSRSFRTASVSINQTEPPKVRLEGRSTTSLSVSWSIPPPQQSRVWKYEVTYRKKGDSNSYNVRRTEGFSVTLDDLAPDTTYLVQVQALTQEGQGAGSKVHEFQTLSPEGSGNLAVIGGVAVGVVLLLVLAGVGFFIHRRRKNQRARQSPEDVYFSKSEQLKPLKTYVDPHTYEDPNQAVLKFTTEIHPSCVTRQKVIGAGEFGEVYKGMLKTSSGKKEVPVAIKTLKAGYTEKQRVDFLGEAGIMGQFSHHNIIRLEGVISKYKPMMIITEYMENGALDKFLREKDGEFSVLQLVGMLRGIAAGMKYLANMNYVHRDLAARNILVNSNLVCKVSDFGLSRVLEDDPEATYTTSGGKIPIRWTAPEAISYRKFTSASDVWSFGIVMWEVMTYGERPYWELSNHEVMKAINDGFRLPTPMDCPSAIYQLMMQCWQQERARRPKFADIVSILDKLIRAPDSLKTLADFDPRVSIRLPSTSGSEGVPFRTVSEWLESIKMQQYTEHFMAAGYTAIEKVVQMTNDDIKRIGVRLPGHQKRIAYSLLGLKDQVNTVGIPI
The target in data set [15] is Focal adhesion kinase 1 (Homo sapiens) (UniProt Q05397). Briefly: Inhibition of FAK (unknown origin) at 100 nM relative to control. The essentials: as §1
Data set [16] addresses Platelet-derived growth factor receptor beta (Homo sapiens) (UniProt P09619). Briefly: Inhibition of PDGFR-beta (unknown origin) at 100 nM relative to control. In a few lines: as §1
Data set [17] has as its target Vascular endothelial growth factor receptor 1 (Homo sapiens) (UniProt P17948). Briefly: Inhibition of VEGFR1 (unknown origin) at 100 nM relative to control. The essentials:
as §2

Data set [18] has as its target Epidermal growth factor receptor (Homo sapiens) (UniProt P00533). The data set can be described thus: Inhibition of EGFR (unknown origin) at 10 nM relative to control.
Data set [19] concerns the target Receptor tyrosine-protein kinase erbB-2 (Homo sapiens) (UniProt P04626). The data set can be described thus: Inhibition of ErbB2 (unknown origin) at 10 nM relative to control. The essentials:
as §1

Data set [20] addresses Ephrin type-A receptor 2 (Homo sapiens) (UniProt P29317). Briefly: Inhibition of EPH-A2 (unknown origin) at 10 nM relative to control. The essentials: as §1
Data set [21] has as its target Fibroblast growth factor receptor 3 (Homo sapiens) (UniProt P22607). The data set can be described thus: Inhibition of FGFR3 (unknown origin) at 10 nM relative to control. In a few lines:
as §1

The subject of a further data set is NCI-H2286. Briefly: Antitumor activity against human NCI-H2286 cells xenografted in SCID mouse assessed as tumor growth inhibition at 10 mg/kg, po qd for 10 consecutive days relative to control. The format is functional. Particulars: read-out: TGI. In a few lines:
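NCI-H2286 xenograft established by s.c. fragment implantation. At 100-150 mm³ mice were randomized (vehicle n=10, treated n=5) and given compound orally once daily for 10 days. Tumour volume = length×width²/2, measured twice weekly. TGI taken on the final day from change in volume relative to vehicle, with Student's t-test.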
A general note: A xenograft is tissue or cells of one species grown in another, often human tumour cells in immunodeficient mice.

Chain of Epidermal growth factor receptor (Homo sapiens) (P00533 whole entry, the tested form may be a part): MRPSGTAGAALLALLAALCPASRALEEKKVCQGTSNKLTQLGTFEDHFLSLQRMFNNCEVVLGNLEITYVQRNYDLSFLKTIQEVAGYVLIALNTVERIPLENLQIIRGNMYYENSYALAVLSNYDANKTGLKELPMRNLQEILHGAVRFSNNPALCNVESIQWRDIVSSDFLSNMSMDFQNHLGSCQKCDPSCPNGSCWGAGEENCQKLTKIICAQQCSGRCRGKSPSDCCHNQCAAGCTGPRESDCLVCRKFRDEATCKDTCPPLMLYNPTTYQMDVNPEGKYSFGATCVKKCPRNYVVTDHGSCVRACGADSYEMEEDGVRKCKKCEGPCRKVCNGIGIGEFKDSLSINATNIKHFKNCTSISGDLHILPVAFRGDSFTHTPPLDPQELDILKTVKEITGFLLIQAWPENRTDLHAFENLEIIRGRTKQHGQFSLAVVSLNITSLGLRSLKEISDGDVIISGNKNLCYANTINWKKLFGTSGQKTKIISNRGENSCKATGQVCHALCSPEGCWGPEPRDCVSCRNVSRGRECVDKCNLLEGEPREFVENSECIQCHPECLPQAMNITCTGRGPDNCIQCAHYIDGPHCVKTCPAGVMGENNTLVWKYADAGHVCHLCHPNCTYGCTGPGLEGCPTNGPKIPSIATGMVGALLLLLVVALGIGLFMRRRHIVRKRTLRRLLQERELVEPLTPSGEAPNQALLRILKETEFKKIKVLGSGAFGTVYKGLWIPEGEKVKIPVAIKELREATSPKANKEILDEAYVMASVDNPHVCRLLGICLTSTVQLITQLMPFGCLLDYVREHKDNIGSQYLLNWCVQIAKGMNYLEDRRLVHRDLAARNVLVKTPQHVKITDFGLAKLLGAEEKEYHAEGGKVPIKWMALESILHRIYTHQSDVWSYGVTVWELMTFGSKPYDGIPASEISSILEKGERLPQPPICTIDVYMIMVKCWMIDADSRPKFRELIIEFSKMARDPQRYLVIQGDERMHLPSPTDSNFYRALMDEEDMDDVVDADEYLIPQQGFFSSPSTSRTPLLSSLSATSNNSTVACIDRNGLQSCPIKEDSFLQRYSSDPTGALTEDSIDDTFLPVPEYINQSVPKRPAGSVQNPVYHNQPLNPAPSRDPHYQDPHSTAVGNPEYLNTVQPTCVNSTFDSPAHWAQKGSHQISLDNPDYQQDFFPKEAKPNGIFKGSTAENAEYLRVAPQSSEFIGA
Chain of Fibroblast growth factor receptor 4 (Homo sapiens) (P22455 22-802 limits assumed): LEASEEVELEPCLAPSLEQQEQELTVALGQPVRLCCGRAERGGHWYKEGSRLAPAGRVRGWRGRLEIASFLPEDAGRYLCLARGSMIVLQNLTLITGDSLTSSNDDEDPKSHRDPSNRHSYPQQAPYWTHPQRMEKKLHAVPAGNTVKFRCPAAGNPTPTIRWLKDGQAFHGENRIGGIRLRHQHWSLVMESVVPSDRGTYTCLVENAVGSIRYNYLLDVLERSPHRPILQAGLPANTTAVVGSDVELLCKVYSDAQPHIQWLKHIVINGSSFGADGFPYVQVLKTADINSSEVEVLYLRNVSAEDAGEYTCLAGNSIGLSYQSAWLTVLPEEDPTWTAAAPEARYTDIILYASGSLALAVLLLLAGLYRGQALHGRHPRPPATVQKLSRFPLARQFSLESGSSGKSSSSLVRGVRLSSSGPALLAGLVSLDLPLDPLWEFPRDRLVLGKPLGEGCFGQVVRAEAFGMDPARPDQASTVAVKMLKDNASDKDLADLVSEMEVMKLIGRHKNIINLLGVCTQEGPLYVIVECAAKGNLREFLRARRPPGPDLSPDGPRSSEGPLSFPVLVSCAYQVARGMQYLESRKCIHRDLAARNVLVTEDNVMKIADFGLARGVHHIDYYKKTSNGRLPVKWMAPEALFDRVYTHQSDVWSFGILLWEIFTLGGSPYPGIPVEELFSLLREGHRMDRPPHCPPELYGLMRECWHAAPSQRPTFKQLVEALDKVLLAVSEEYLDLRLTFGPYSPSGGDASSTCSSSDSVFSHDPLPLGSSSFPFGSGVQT

A word on the IC50: it is the concentration at which inhibition is half-maximal. A lower IC50 goes with inhibition by little substance. The AUC(0-inf) is the area under the concentration-time curve extrapolated to infinity. For orientation: inhibition means how much of the control response was suppressed. Compound `Cc1ccc(C(=O)Nc2cccc(C(F)(F)F)c2)cc1-c1ccc2c(-c3cnn(C4CC4)c3)n[nH]c2c1` showed an IC50 in data set [1] of 31.1 nM. Also, in data set [2], the AUC(0-inf) worked out at 7680 ng·h/mL. For the same compound, the inhibition in [3] was 94.2%; in data set [4], 18.1%; in [5], 94.2%; in [6], 72.4%; in [7] it was 86.2%; in data set [8], 83.6%. For the same compound, the inhibition in [9] was found to be 86.6%; in data set [10], 100%; in [11] it was 71.7%; in [12], 72.6%; in data set [13] it was 0.3%; in data set [14], 100%. The inhibition in data set [15] turned out to be 8.4%; in [16] it was 99.1%; in [17], 46.8%; in data set [18], 10%; in [19], 8.2%; in [20], 86.6%. The compound also gave an inhibition in [21] of 52.3%. Also, the inhibition in vivo at 10 mg/kg with NCI-H2286 was determined as 82.8%.
